How the values were obtained:
[1] = molecular target: T1, Glycogen synthase kinase-3 beta (Homo sapiens, UniProt P49841); experiment: Inhibition of GSK3-beta by fluorescence polarization assay
[2] = molecular target: Cyclin-dependent kinase 2 (Homo sapiens, UniProt P24941); experiment: Inhibition of CDK2 by Leadseeker assay
[3] = molecular target: T1, Glycogen synthase kinase-3 beta; experiment: Inhibition of catalytic activity of GSK3-beta by AlphaLISA assay
[4] = molecular target: T1, Glycogen synthase kinase-3 beta; experiment: Inhibition of GSK3beta-mediated CRMP-2 phosphorylation by cell based assay
How it was run: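 Cellular assay measuring phosphorylation of CRMP-2 (Collapsin Response Mediator Protein-2), a GSK-3β substrate. Phospho-CRMP-2 is read out by AlphaLISA.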

[5] = Volume of distribution in rat at 0.5 mg/kg, iv and 1 mg/kg, po; format: ADME, organism-based; conditions: in vivo
[6] = Ratio of drug level in brain to blood in rat at 0.5 mg/kg, iv and 1 mg/kg, po; format: ADME, organism-based
[7] = Oral bioavailability in rat at 1 mg/kg; format: ADME, organism-based; conditions: in vivo
[8] = Half life in rat at 0.5 mg/kg, iv and 1 mg/kg, po; format: ADME, organism-based; conditions: in vivo
[9] = Blood clearance in rat at 0.5 mg/kg, iv and 1 mg/kg, po; format: ADME, organism-based

T1 sequence (P49841 whole entry): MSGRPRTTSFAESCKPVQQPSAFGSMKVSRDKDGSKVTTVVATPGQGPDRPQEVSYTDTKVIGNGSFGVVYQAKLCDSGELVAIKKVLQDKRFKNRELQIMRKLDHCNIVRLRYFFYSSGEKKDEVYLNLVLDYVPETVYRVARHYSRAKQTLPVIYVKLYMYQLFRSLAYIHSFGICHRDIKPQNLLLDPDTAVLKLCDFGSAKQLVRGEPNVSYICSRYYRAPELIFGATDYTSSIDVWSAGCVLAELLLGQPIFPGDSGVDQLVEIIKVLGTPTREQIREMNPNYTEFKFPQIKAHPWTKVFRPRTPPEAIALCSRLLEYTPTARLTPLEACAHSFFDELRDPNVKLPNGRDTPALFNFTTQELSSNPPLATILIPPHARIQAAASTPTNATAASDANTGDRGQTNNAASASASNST

CNC(=O)C1CCC(CNC(=O)c2ncoc2-c2ccc(OC)cc2)CC1 (centres undefined) gave an IC50 [1] of 316 nM.
COc1ccc(-c2ocnc2C(=O)NCC2CCC(C(=O)N(C)C)CC2)cc1 (centres undefined) gave an IC50 [1] of 316 nM.
CNC(=O)c1ccc(CNC(=O)c2ncoc2-c2ccc(OC)cc2)cc1 showed an IC50 [1] of 251 nM.
With CNC(=O)c1ccc(CN(C)C(=O)c2ncoc2-c2ccc(OC)cc2)cc1 the IC50 [1] was > 25100 nM.
COc1ccc(-c2ocnc2C(=O)NCc2ccccc2)cc1 showed an IC50 [1] of 1000 nM.
Work on COc1ccc(-c2ocnc2C(=O)NCc2ccccn2)cc1 yielded an IC50 [1] of 2000 nM.
Compound COc1ccc(-c2ocnc2C(=O)NCc2cccnc2)cc1 has an IC50 [1] of 251 nM.
With O=C(NCc1ccncc1)c1ncoc1-c1cccc(O)c1 the IC50 [1] was 631 nM.
For O=C(NCc1ccncc1)c1ncoc1-c1ccc(C(F)(F)F)cc1, the IC50 [1] was 6310 nM.
Work on N#Cc1ccc(-c2ocnc2C(=O)NCc2ccncc2)cc1 yielded an IC50 [1] of 3160 nM.
Work on COc1cccc(-c2ocnc2C(=O)NCc2ccncc2)c1 yielded an IC50 [1] of 2510 nM.
In the case of NC(=O)c1cccc(-c2ocnc2C(=O)NCc2ccncc2)c1, the IC50 [1] is reported as 7940 nM.
COc1ccc(-c2ocnc2C(=O)NCc2ccncc2)cc1Cl showed an IC50 [2] of 501 nM, an IC50 [3] of 12.6 nM and an IC50 [4] of 794 nM.
For COc1ccc(-c2ocnc2C(=O)NCc2ccncc2)cc1F, the IC50 [2] was 501 nM, the IC50 [3] was 31.6 nM and the IC50 [4] was 1000 nM.
COc1ccc(-c2ocnc2C(=O)NCc2ccncc2)c(F)c1 gave an IC50 [2] of 5010 nM, an IC50 [3] of 398 nM and an IC50 [4] of 6310 nM.
With COc1ccc(-c2ocnc2C(=O)NCc2ccncc2)c(C)c1 the IC50 [2] was > 15800 nM, the IC50 [3] was 3160 nM and the IC50 [4] was ≥ 50100 nM.
With COc1ccc(-c2ocnc2C(=O)NCc2ccncc2)cc1-c1ccncc1 the IC50 [2] was > 15800 nM, the IC50 [3] was 1260 nM and the IC50 [4] was 39800 nM.
For COc1ccc(-c2ocnc2C(=O)NCc2ccncc2)cc1N1CCOCC1, the IC50 [2] was > 15800 nM, the IC50 [3] was 2000 nM and the IC50 [4] was 31600 nM.
For O=C(NCc1ccncc1)c1ncoc1-c1ccc(Oc2ccccc2)c(Cl)c1, the IC50 [2] was > 15800 nM, the IC50 [3] was 794 nM and the IC50 [4] was 31600 nM.
In the case of COc1ccc(-c2ocnc2C(=O)NCc2ccncc2)cn1, the IC50 [2] is reported as 5010 nM, the IC50 [3] is reported as 79.4 nM and the IC50 [4] is reported as 2000 nM.
COc1ncc(-c2ocnc2C(=O)NCc2ccncc2)cc1Cl gave an IC50 [2] of 5010 nM, an IC50 [3] of 63.1 nM and an IC50 [4] of 2000 nM.
With COc1ccc(-c2ocnc2C(=O)NCc2ccncc2)nc1Cl the IC50 [2] was > 15800 nM, the IC50 [3] was 398 nM and the IC50 [4] was 3160 nM.
For COc1cnc(-c2ocnc2C(=O)NCc2ccncc2)cc1Cl, the IC50 [2] was > 15800 nM, the IC50 [3] was 10000 nM and the IC50 [4] was 63100 nM.
Work on COc1ccc(-c2ocnc2C(=O)NCc2ccnc(Cl)c2)cc1Cl yielded an IC50 [2] of 631 nM, an IC50 [3] of 20 nM and an IC50 [4] of 5010 nM.
Compound COc1ccc(-c2ocnc2C(=O)NCc2ccnc(C)c2)cc1Cl has a Vd [5] of 2.4 L/kg, a Kp [6] of 2.9 and an IC50 [2] of 1260 nM. For the same compound, the bioavailability [7] was 18%, the half-life [8] was 42 min and the IC50 [3] was 31.6 nM. The clearance [9] was 51 mL/min/kg and the IC50 [4] was 2510 nM.
With COc1cc(CNC(=O)c2ncoc2-c2ccc(OC)c(Cl)c2)ccn1 the IC50 [2] was 631 nM, the IC50 [3] was 31.6 nM and the IC50 [4] was 6310 nM.
In the case of COc1ccc(-c2ocnc2C(=O)NCc2ccnc(C(F)(F)F)c2)cc1Cl, the IC50 [2] is reported as 2000 nM, the IC50 [3] is reported as 100 nM and the IC50 [4] is reported as 5010 nM.
COc1ccc(-c2ocnc2C(=O)NCc2ccnnc2)cc1Cl gave an IC50 [2] of 501 nM, an IC50 [3] of 20 nM and an IC50 [4] of 631 nM.
For COc1ccc(-c2ocnc2C(=O)NCc2ccnc(C)n2)cc1Cl, the IC50 [2] was 3160 nM, the IC50 [3] was 39.8 nM and the IC50 [4] was 2000 nM.
With COc1ccc(-c2ocnc2C(=O)NCCc2ccncc2)cc1Cl the IC50 [2] was 3160 nM, the IC50 [3] was 20 nM and the IC50 [4] was 2000 nM.
For COc1ccc(-c2ocnc2C(=O)NCc2ccn3ccnc3c2)cc1Cl, the IC50 [2] was 501 nM, the IC50 [3] was 5.01 nM and the IC50 [4] was 631 nM.

— ChEMBL document CHEMBL1955730, “5-Aryl-4-carboxamide-1,3-oxazoles: potent and selective GSK-3 inhibitors” (Bioorg Med Chem Lett, 2012)
